Laboratory results from ChEMBL document CHEMBL1144520, “Synthesis of 5-deazaflavin derivatives and their activation of p53 in cells” (2007).
Activity calls are given as the source filed them. No cut-off for these calls is given here.

What was measured:
[1] = tested on: RKO; assay: Stabilization of p53 level in RKO cells; type: functional, cell-based; conditions: Homo sapiens
[2] = tested on: RPE; assay: Induction of p21WAF1/CIP1 level in RPE cells; type: functional, cell-based; conditions: Homo sapiens
Procedure, shortened: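 Primary human retinal pigment epithelial (RPE) cells were exposed to each compound at 1–20 µM for 24 h. Whole-cell extracts were resolved by SDS 12% polyacrylamide gel electrophoresis and read out by Western blotting.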

[3] = tested on: RKO; assay: Cell cycle arrest in RKO cells by accumulation at G1 phase; type: functional, Homo sapiens
[4] = tested on: RKO; assay: Induction of apoptosis in RKO cells; type: functional, cell-based; conditions: Homo sapiens
[5] = tested on: RKO/E6; assay: Induction of apoptosis in RKO/E6 cells; type: functional, cell-based; conditions: Homo sapiens
Procedure, shortened: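 RKO/E6 cells are RKO cells expressing HPV16 E6 protein, which inactivates endogenous p53. They are used to test p53 dependence of the apoptotic response.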

[6] = tested on: RKO; assay: Cell cycle arrest in RKO cells by accumulation at G2 phase; type: functional, cell-based; conditions: Homo sapiens
[7] = tested on: RKO; assay: Cell cycle arrest in RKO cells by accumulation at G2/M phase; type: functional, cell-based; conditions: Homo sapiens

Structure (SMILES)	Activity [1]	Activity [2]	Activity [3]	Activity [4]	Activity [5]	Activity [6]	Activity [7]	Activity ([3]; Homo sapiens)
Cc1ccc(-n2c3nc(=O)[nH]c(=O)c-3cc3c(C(F)(F)F)cccc32)cc1	inactive	inactive	62%	inactive	inactive			
O=c1nc2n(-c3ccccc3Cl)c3ccc([N+](=O)[O-])cc3cc-2c(=O)[nH]1	Active	Active			Active	Active	Active	
O=c1nc2n(-c3cccc(Cl)c3)c3ccc([N+](=O)[O-])cc3cc-2c(=O)[nH]1	Active	Active	75%		inactive			
O=c1nc2n(-c3ccc(Cl)cc3)c3cccc(Cl)c3cc-2c(=O)[nH]1	Active	Active			inactive			Active
O=c1nc2n(-c3ccc(Cl)cc3)c3ccc(C(F)(F)F)cc3cc-2c(=O)[nH]1	inactive	inactive		inactive	inactive			
Cc1ccc(-n2c3nc(=O)[nH]c(=O)c-3cc3c(Cl)cccc32)cc1	Active	Active	73%		inactive			
O=c1nc2n(-c3ccccc3Cl)c3cccc(Cl)c3cc-2c(=O)[nH]1	Active				Active	Active	Active	
